Laboratory results as given in ChEMBL document CHEMBL2440116, “Structure-activity relationships of 2-aminothiazoles effective against Mycobacterium tuberculosis” (Bioorg Med Chem, 2013).
≈ marks a conversion by molar mass, not a printed value.

Assays:
[1] = test system: Mycobacterium tuberculosis; test: Antitubercular activity against Mycobacterium tuberculosis H37Rv in GAST media with glycerol and alanine after 7 to 14 days by broth microdilution method; format: functional
[2] = test system: Mycobacterium tuberculosis; test: Antitubercular activity against Mycobacterium tuberculosis H37Rv in Middlebrook 7H9 broth with glucose after 7 to 14 days by broth microdilution method; format: functional
Summary of the method: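 Broth microdilution of H37Rv in 7H9 with 0.8 g/L NaCl, 5 g/L BSA fraction V, 4 g/L glucose and 0.05% Tyloxapol. Run in quadruplicate from DMSO stocks with DMSO controls; isoniazid positive control.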

[3] = Therapeutic index, ratio of EC50 for african green monkey Vero cells to MIC for Mycobacterium tuberculosis H37Rv; format: cell-based; conditions: read-out: TI
[4] = test system: Vero; test: Cytotoxicity against african green monkey Vero cells after 72 hrs by MTT assay; format: cell-based; conditions: Chlorocebus sabaeus
Summary of the method: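 Vero (CCL-81) cells in MEM with 10% FBS, penicillin-streptomycin and Glutamax, seeded at 3.0×10⁴ per well and left to adhere overnight. Compounds added from DMSO at final 100–0.16 μM, triplicate, for 72 h at 37 °C, 4.5% CO2. Then MTT 1.0 mg/mL in phenol-red-free RPMI for 3 h, formazan dissolved in isopropanol, A570 minus A690. Viability taken relative to DMSO control; EC50 from dose-response curves.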

[5] = test system: Mycobacterium tuberculosis; test: Antitubercular activity against Mycobacterium tuberculosis H37Rv in Middlebrook 7H9 broth with butyrate after 7 to 14 days by broth microdilution method; format: functional

SMILES | MIC99 [1] | MIC99 [2] | selectivity ratio [3] | EC50 [4] | MIC99 [5]
O=C(Nc1cc(-c2ccccn2)cs1)c1ccccc1 | 12.5 µM (≈ 3.5 µg/mL) | > 25 µM | – | – | –
O=C(Nc1nc(-c2ccccc2)cs1)c1ccccc1 | ≥ 25 µM | > 25 µM | – | – | –
O=C(Nc1nc(-c2ccccn2)cs1)c1ccc(OCc2ccccc2)cc1 | 0.098 µM (≈ 0.038 µg/mL) | 0.19 µM (≈ 0.0736 µg/mL) | 6 | 2300 nM | –
Oc1ccccc1Nc1nc(-c2ccccn2)cs1 | > 12.5 µM | 50 µM (≈ 13.5 µg/mL) | – | – | 25 µM (≈ 6.73 µg/mL)
O=C(Nc1nc(-c2ccccn2)c[nH]1)c1ccccc1 | 3.13 µM (≈ 0.827 µg/mL) | 25 µM (≈ 6.61 µg/mL) | – | – | –
O=C(Nc1nc(-c2ccccn2)cs1)c1c(F)cccc1Cl | 0.19 µM (≈ 0.0634 µg/mL) | 0.78 µM (≈ 0.26 µg/mL) | – | 1300 nM | 0.39 µM (≈ 0.13 µg/mL)
CCCCCCCCCC(=O)Nc1nc(-c2ccccn2)cs1 | 1.6 µM (≈ 0.53 µg/mL) | 6.3 µM (≈ 2.09 µg/mL) | – | – | 3.1 µM (≈ 1.03 µg/mL)
Cc1cccc(Nc2nc(-c3ccccn3)cs2)c1C | 3.1 µM (≈ 0.872 µg/mL) | 12.5 µM (≈ 3.52 µg/mL) | – | – | 12.5 µM (≈ 3.52 µg/mL)
Fc1ccccc1Nc1nc(-c2ccccn2)cs1 | > 12.5 µM | 50 µM (≈ 13.6 µg/mL) | – | – | 25 µM (≈ 6.78 µg/mL)
O=C(Nc1nc(-c2ccccn2)cs1)c1cccc(OCc2ccccc2)c1 | 0.19 µM (≈ 0.0736 µg/mL) | 0.39 µM (≈ 0.151 µg/mL) | 32 | 14400 nM | 0.049 µM (≈ 0.019 µg/mL)
O=C(Nc1nc(-c2ccccn2)cs1)C1CCCC1 | – | 12.5 µM (≈ 3.42 µg/mL) | – | – | 3.1 µM (≈ 0.847 µg/mL)
c1ccc(Nc2nc(-c3ccccn3)cs2)cc1 | 12.5 µM (≈ 3.17 µg/mL) | 25 µM (≈ 6.33 µg/mL) | – | – | 12.5 µM (≈ 3.17 µg/mL)
O=C(Nc1nc(-c2ccccn2)cs1)c1ccc(F)c(F)c1 | 0.39 µM (≈ 0.124 µg/mL) | 1.6 µM (≈ 0.508 µg/mL) | – | – | 3.1 µM (≈ 0.984 µg/mL)
O=C(Nc1nnc(-c2ccccn2)o1)c1ccccc1F | 6.25 µM (≈ 1.78 µg/mL) | 12.5 µM (≈ 3.55 µg/mL) | – | – | –
CCCCCC(=O)Nc1nc(-c2ccccn2)cs1 | 3.1 µM (≈ 0.854 µg/mL) | 6.3 µM (≈ 1.73 µg/mL) | – | – | 3.1 µM (≈ 0.854 µg/mL)
O=C(Nc1nc(-c2ccccn2)cs1)c1cccc(F)c1 | 0.049 µM (≈ 0.0147 µg/mL) | 0.19 µM (≈ 0.0569 µg/mL) | 3 | 1200 nM | 0.098 µM (≈ 0.0293 µg/mL)
c1ccc(Nc2nc(-c3ccccn3)cs2)nc1 | 0.39 µM (≈ 0.0992 µg/mL) | 0.78 µM (≈ 0.198 µg/mL) | – | – | 0.39 µM (≈ 0.0992 µg/mL)
O=C(Nc1nc(-c2ccccn2)cs1)c1ccccc1O | 0.19 µM (≈ 0.0565 µg/mL) | 1.6 µM (≈ 0.476 µg/mL) | – | – | 1.6 µM (≈ 0.476 µg/mL)

SMILES | MIC99 [1] | MIC99 [2] | selectivity ratio [3] | EC50 [4] | MIC99 [5]
O=C(Nc1nc(-c2cnccn2)cs1)c1ccccc1 | > 25 µM | > 25 µM | – | – | –
O=C(Nc1nc(-c2ccccn2)cs1)c1ccncc1 | 0.78 µM (≈ 0.22 µg/mL) | 1.6 µM (≈ 0.452 µg/mL) | – | – | 3.1 µM (≈ 0.875 µg/mL)
CN(C(=O)c1ccccc1)c1nc(-c2ccccn2)cs1 | ≥ 25 µM | > 25 µM | – | – | –
FC(F)(F)c1ccc(Nc2nc(-c3ccccn3)cs2)cc1 | ≥ 12.5 µM | 25 µM (≈ 8.03 µg/mL) | – | – | 12.5 µM (≈ 4.02 µg/mL)
O=C(Nc1nc(-c2cscn2)cs1)c1ccccc1 | ≥ 25 µM | > 25 µM | – | – | –
CC(=O)c1cccc(C(=O)Nc2nc(-c3ccccn3)cs2)c1 | 0.098 µM (≈ 0.0317 µg/mL) | 0.39 µM (≈ 0.126 µg/mL) | 4 | 1500 nM | 0.19 µM (≈ 0.0614 µg/mL)
Cc1cccc(Nc2nc(-c3ccccn3)cs2)c1 | 6.3 µM (≈ 1.68 µg/mL) | 25 µM (≈ 6.68 µg/mL) | – | – | 12.5 µM (≈ 3.34 µg/mL)
Fc1ccc(Nc2nc(-c3ccccn3)cs2)cc1 | 12.5 µM (≈ 3.39 µg/mL) | 25 µM (≈ 6.78 µg/mL) | – | – | 25 µM (≈ 6.78 µg/mL)
Clc1ccc(Nc2nc(-c3ccccn3)cs2)nc1 | 0.39 µM (≈ 0.113 µg/mL) | 1.6 µM (≈ 0.462 µg/mL) | – | – | 1.6 µM (≈ 0.462 µg/mL)
O=C(Nc1nc(-c2ccccn2)cs1)C1CCC1 | 6.3 µM (≈ 1.63 µg/mL) | 12.5 µM (≈ 3.24 µg/mL) | – | – | 6.3 µM (≈ 1.63 µg/mL)
O=C(Nc1nc(-c2ccccn2)co1)c1ccccc1 | 25 µM (≈ 6.63 µg/mL) | 25 µM (≈ 6.63 µg/mL) | – | – | –
O=C(Nc1nc(-c2ccccn2)cs1)c1cscn1 | > 50 µM | > 50 µM | – | – | > 50 µM
O=C(Nc1nc(-c2ccccn2)cs1)c1ccccc1 | 0.19 µM (≈ 0.0535 µg/mL) | 0.39 µM (≈ 0.11 µg/mL) | 18 | 7100 nM | 0.19 µM (≈ 0.0535 µg/mL)
Cc1ccc(Nc2nc(-c3ccccn3)cs2)cc1 | 6.3 µM (≈ 1.68 µg/mL) | 12.5 µM (≈ 3.34 µg/mL) | – | – | 12.5 µM (≈ 3.34 µg/mL)
O=C(Nc1nc(-c2ccccn2)cs1)c1ccc(F)cc1 | 0.098 µM (≈ 0.0293 µg/mL) | 0.39 µM (≈ 0.117 µg/mL) | – | 2500 nM | 0.19 µM (≈ 0.0569 µg/mL)
O=C(Nc1nc(-c2ccccn2)cs1)c1ccccn1 | 1.6 µM (≈ 0.452 µg/mL) | 6.3 µM (≈ 1.78 µg/mL) | 0.9 | 5400 nM | 3.1 µM (≈ 0.875 µg/mL)
CCCC(=O)Nc1nc(-c2ccccn2)cs1 | 12.5 µM (≈ 3.09 µg/mL) | 12 µM (≈ 2.97 µg/mL) | – | – | 25 µM (≈ 6.18 µg/mL)
FC(F)(F)c1ccccc1Nc1nc(-c2ccccn2)cs1 | 6.3 µM (≈ 2.02 µg/mL) | 12 µM (≈ 3.86 µg/mL) | – | – | 6.3 µM (≈ 2.02 µg/mL)
